High-throughput results: PubChem BioAssay, several laboratories
This is a sample that favours compounds with a hit; in the whole collection about 1% have one here.
HSV augment: enhancers of HSV replication in host cells, fold increase, host cell viability; maximum fold increase; hit rate 0.005% among 220,000; AID 1956, 2009; HSV replication augmentation in cells; in the data active means maximum fold increase above about 1.5; tested in PC3 cells
Thrombin inh: human alpha-thrombin inhibitors, primary screen, counter-screen for coagulation protease inhibitor project, biochemical, 1536-well, fluorogenic AMC substrate. Prothrombin (Homo sapiens), P00734. Boc-VPR-AMC fluorogenic substrate cleavage. hit rate 0.26% among 220,000. AID 1046, 2008. inhibition, % at 5 µM;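 active means inhibition at or above 40%; inactive means inhibition below 40%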;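 further: 0% = enzyme with no compound and 100% = wells without enzyme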
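System: human alpha-thrombin protein; Compound dosing: one concentration per compound, 5 µM, with 0.2% DMSO; Timing: reaction at room temperature; Technique: AMC fluorescence, 355/460 nm; Controls: enzyme without compound as high, wells lacking enzyme as low.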
FXIa inh 1536: human FXIa protease inhibitors, primary screen, biochemical, 1536-well; purified FXIa, Boc-Glu-Ala-Arg-AMC fluorogenic substrate; inhibition, % at 5 µM; hit rate 0.14% among 220,000; AID 798, 2007;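 active means inhibition of at least 40%; inactive means inhibition below 40%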;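 further: fluorescence of freed AMC excited at 355 nm; 0% = enzyme without compound and 100% = no enzyme blank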
KLK5 inh: human KLK5 protease inhibitors, primary screen, biochemical, 1536-well | recombinant hK5, fluorogenic AMC substrate cleavage | Kallikrein-5 (Homo sapiens), Q9Y337 | AID 873, 2007 | hit rate 0.59% among 210,000 | inhibition, % at 5 µM;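 active means inhibition of 40% or more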;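 further: 0% = enzyme controls without compound and 100% = no-enzyme blanks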
Furin inhibitor: human furin inhibitors, primary screen, biochemical, fluorescence intensity; P09958; purified furin, fluorogenic substrate cleavage; inhibition, % at 20 µM or 30 µM; hit rate 0.061% among 220,000; in the data active means inhibition above about 25%
Target sequence (P09958 108-714 limits assumed): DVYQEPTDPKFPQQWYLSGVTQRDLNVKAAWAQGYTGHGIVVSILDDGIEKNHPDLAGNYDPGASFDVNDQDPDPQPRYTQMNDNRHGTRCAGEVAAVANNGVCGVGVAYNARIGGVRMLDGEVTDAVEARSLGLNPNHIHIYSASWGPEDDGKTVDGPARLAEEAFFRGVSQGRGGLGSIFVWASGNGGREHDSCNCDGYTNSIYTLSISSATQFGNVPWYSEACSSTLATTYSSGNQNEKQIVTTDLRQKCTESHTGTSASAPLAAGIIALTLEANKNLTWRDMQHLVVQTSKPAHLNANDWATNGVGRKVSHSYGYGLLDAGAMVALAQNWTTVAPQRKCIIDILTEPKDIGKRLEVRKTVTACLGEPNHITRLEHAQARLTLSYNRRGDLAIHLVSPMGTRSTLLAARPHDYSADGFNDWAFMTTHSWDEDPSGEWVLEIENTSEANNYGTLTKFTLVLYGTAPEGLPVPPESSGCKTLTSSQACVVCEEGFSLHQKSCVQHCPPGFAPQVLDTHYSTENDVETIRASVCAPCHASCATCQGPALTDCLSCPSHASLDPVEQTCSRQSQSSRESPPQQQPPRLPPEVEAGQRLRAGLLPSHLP
FXIIa inh: human FXIIa protease inhibitors, primary screen, biochemical, 1536-well; Coagulation factor XII (Homo sapiens), P00748; purified FXIIa, Boc-QGR-AMC fluorogenic substrate, 2 h; inhibition, % at 5 µM; hit rate 0.3% among 220,000; in the data active means inhibition above about 40%;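 further: 0% = enzyme with no compound and 100% = blank without enzyme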
The depositor's hits bear a star.

What do the screens show for `CC(C)CCN(C)C1CCN(S(=O)(=O)c2cccc(C(F)(F)F)c2)CC1`?
Thrombin inh: 26; FXIa inh 1536: 4; KLK5 inh: 53*; Furin inhibitor: -25; FXIIa inh: -9

Results for COc1ccccc1NS(=O)(=O)c1ccc(O)c(C(N)=O)c1 ?
HSV augment: inactive; Thrombin inh: -1; FXIa inh 1536: 1; KLK5 inh: -11; Furin inhibitor: -20; FXIIa inh: 11

Results for Cc1nn(CCC(=O)O)c(C)c1C ?
HSV augment: inactive; Thrombin inh: 1; FXIa inh 1536: 5; KLK5 inh: 5; Furin inhibitor: -16; FXIIa inh: 13

How did COc1ccccc1NS(=O)(=O)c1ccc(O)c(C(=O)OCC(=O)c2ccc(Cl)cc2Cl)c1 do in these assays?
HSV augment: inactive; Thrombin inh: 29; FXIa inh 1536: 49*; KLK5 inh: 32; Furin inhibitor: 2; FXIIa inh: 32

How did O/C(=C\Sc1nnc(Cc2ccccc2)o1)c1ccc(F)cc1 do in these assays?
HSV augment: inactive; Thrombin inh: 5; FXIa inh 1536: 5; KLK5 inh: -19; Furin inhibitor: -4; FXIIa inh: 8

What do the screens show for `Cc1ccc(COc2ccsc2C(=O)NNC(N)=S)cc1`?
HSV augment: inactive; Thrombin inh: -5; FXIa inh 1536: -2; KLK5 inh: -5; Furin inhibitor: -11; FXIIa inh: 2

What do the screens show for `CCOC(=O)C1CCCN(C2CC(=O)N(c3ccc(C)cc3)C2=O)C1` (centres undefined)?
HSV augment: inactive; Thrombin inh: 12; FXIa inh 1536: 12; KLK5 inh: 40*; Furin inhibitor: -15; FXIIa inh: 19

Results for O=c1cc(CN2CCN(c3ccc(F)cc3)CC2)c2cc3c(cc2o1)CCCC3 ?
HSV augment: inactive; Thrombin inh: 17; FXIa inh 1536: 18; KLK5 inh: 40*; Furin inhibitor: -19; FXIIa inh: 27

Results for Cc1ccc(C(=O)C(C)Sc2nnc(N)s2)cc1 (centres undefined) ?
HSV augment: inactive; Thrombin inh: -7; FXIa inh 1536: -3; KLK5 inh: -3; Furin inhibitor: -7; FXIIa inh: 3

What do the screens show for `CCCCCC(=O)Nc1cccc(C2=NOC3(C2)C[C@@H](C(N)=O)N(C(=O)c2cc([N+](=O)[O-])cc([N+](=O)[O-])c2C)C3)c1` (some centres undefined)?
HSV augment: inactive; Thrombin inh: 14; FXIa inh 1536: 40*; KLK5 inh: 14; Furin inhibitor: -1; FXIIa inh: 24

What do the screens show for `O=C(Nc1cnn(Cc2ccc(Cl)cc2)c1)c1ccc([N+](=O)[O-])cc1`?
HSV augment: inactive; Thrombin inh: 1; FXIa inh 1536: 7; KLK5 inh: -19; Furin inhibitor: -16; FXIIa inh: 18

What do the screens show for `O=C(Oc1ccc2c(=O)c(Cl)coc2c1)c1ccncc1`?
HSV augment: inactive; Thrombin inh: 8; FXIa inh 1536: 42*; KLK5 inh: -20; Furin inhibitor: -1; FXIIa inh: 41*

How did Cc1cnc(C(=O)Nc2nnc(C(C)C)s2)cn1 do in these assays?
HSV augment: inactive; Thrombin inh: 0; FXIa inh 1536: 11; KLK5 inh: -36; Furin inhibitor: -16; FXIIa inh: 14

How did CC(C)N1CCN(Cc2ccoc2)CC1CCO (centres undefined) do in these assays?
HSV augment: inactive; Thrombin inh: -5; FXIa inh 1536: 0; KLK5 inh: 3; Furin inhibitor: -19; FXIIa inh: 10

What do the screens show for `COc1ccc(N2CC(C(=O)Nc3ncccc3C)CC2=O)cc1` (centres undefined)?
HSV augment: inactive; Thrombin inh: 16; FXIa inh 1536: 12; KLK5 inh: 63*; Furin inhibitor: -18; FXIIa inh: 16

How did CCc1ccc(CN(C)C(=O)CC2C(=O)NCCN2Cc2ccoc2)cc1 (centres undefined) do in these assays?
HSV augment: inactive; Thrombin inh: 6; FXIa inh 1536: 16; Furin inhibitor: -2; FXIIa inh: 30

How did O=C1C=C(NCc2ccc(Cl)c(Cl)c2)CC1 do in these assays?
HSV augment: inactive; Thrombin inh: -3; FXIa inh 1536: -4; KLK5 inh: -4; Furin inhibitor: -14; FXIIa inh: 6

How did CCOc1ccc(NC(=O)CN2C(=O)/C(=C3\SC(=S)N(C4CCS(=O)(=O)C4)C3=O)c3ccccc32)cc1 (centres undefined) do in these assays?
HSV augment: inactive; Thrombin inh: 3; FXIa inh 1536: 53*; KLK5 inh: 36; Furin inhibitor: -2; FXIIa inh: 22

How did O=C(NNc1c(Cl)cc(Cl)cc1Cl)c1n[nH]c(=O)c2ccccc12 do in these assays?
HSV augment: inactive; Thrombin inh: 28; FXIa inh 1536: 21; KLK5 inh: 36; Furin inhibitor: -1; FXIIa inh: 74*

How did O=C(/C=C/c1ccc([N+](=O)[O-])cc1)Nc1ncc([N+](=O)[O-])s1 do in these assays?
HSV augment: inactive; Thrombin inh: -3; FXIa inh 1536: -2; KLK5 inh: -3; Furin inhibitor: -10; FXIIa inh: 6

How did CCOC(=O)Cn1c(=NC(=O)C2CC2)sc2c(C)cc(C)cc21 do in these assays?
HSV augment: inactive; Thrombin inh: 17; FXIa inh 1536: 28; KLK5 inh: 41*; Furin inhibitor: 0; FXIIa inh: 29

What do the screens show for `O=C(NC1CCCCC1)[C@H](CSCc1ccccc1)N1Cc2ccccc2C1=O`?
HSV augment: inactive; Thrombin inh: -3; FXIa inh 1536: 4; KLK5 inh: -6; Furin inhibitor: -9; FXIIa inh: 6

Results for O=C(Cc1c[nH]c2ccccc12)N1CCc2ccccc21 ?
HSV augment: inactive; Thrombin inh: 5; FXIa inh 1536: 6; KLK5 inh: -16; Furin inhibitor: 35*; FXIIa inh: 10

What do the screens show for `Cc1c(/C=N/NC(=O)c2ccc(Br)o2)cnn1C`?
HSV augment: inactive; Thrombin inh: -3; FXIa inh 1536: 5; KLK5 inh: 37; Furin inhibitor: -22; FXIIa inh: 5

What do the screens show for `COC(=O)c1ccc2nc(NC(=O)CSCC(=O)OCC(=O)c3ccccc3)sc2c1`?
HSV augment: inactive; Thrombin inh: -3; FXIa inh 1536: 6; KLK5 inh: -13; Furin inhibitor: -8; FXIIa inh: 9

What do the screens show for `O=C(Cn1cc2c(n1)CCCC2)NCc1ccccn1`?
HSV augment: inactive; Thrombin inh: 18; FXIa inh 1536: 12; KLK5 inh: 45*; Furin inhibitor: -21; FXIIa inh: 16

How did N#Cc1nc(COc2ccc(Br)cc2)oc1NCCN1CCOCC1 do in these assays?
HSV augment: inactive; Thrombin inh: 6; FXIa inh 1536: 13; KLK5 inh: 45*; Furin inhibitor: -24; FXIIa inh: -7
